Assay results from ChEMBL document CHEMBL1142958, “Carboxylated, heteroaryl-substituted chalcones as inhibitors of vascular cell adhesion molecule-1 expression for use in chronic inflammatory diseases” (J Med Chem, 2007).
Activity calls are given as the source filed them. The rule behind the calls is not given here.

Columns and labels:
Mus musculus [1] = experiment: Reduction of airway hyperresponsiveness in sc dosed ovalbumin-sensitized/challenged Balb/C mouse model of allergic asthma after 14 days; assay type: functional, organism-based
Rattus norvegicus [2] = species: Rattus norvegicus; experiment: Inhibition of splenomegaly in rat adjuvant arthritis model; assay type: functional, organism-based
Mus musculus [3] = experiment: Activity in sc dosed ovalbumin-sensitized/challenged Balb/C mouse model of allergic asthma by measuring reduced IgE levels after 14 days; assay type: functional, organism-based
Mus musculus [4] = experiment: Activity in sc dosed ovalbumin-sensitized/challenged Balb/C mouse model of allergic asthma assessed as reduction of elevated lung mRNA levels of Th2 cytokines after 14 days; assay type: functional, organism-based
PBMC = experiment: Inhibition of LPS-induced IL1-beta secretion in HPBMCs at 5 uM; assay type: functional, cell-based; conditions: Homo sapiens
Rattus norvegicus [5] = species: Rattus norvegicus; experiment: Inhibition of paw swelling in rat adjuvant arthritis model; assay type: functional, organism-based
Homo sapiens [6] = species: Homo sapiens; experiment: Inhibition of TNF-alpha-induced E-selectin expression in HPAECs; assay type: functional
Mus musculus [7] = experiment: Inhibition of tissue eosinophilia in sc dosed ovalbumin-sensitized/challenged Balb/C mouse model of allergic asthma after 14 days; assay type: functional, organism-based
Mus musculus [8] = experiment: Inhibition of airway eosinophilia in BALF in sc dosed ovalbumin-sensitized/challenged Balb/C mouse model of allergic airway inflammation after 14 days; assay type: functional, organism-based
Summary of the method: (§1)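 Male Balb/C mice, 5–6 weeks old, were sensitized i.p. with ovalbumin (8 µg) emulsified in aluminum hydroxide (1 mg) per mouse. They were then dosed s.c. in 2% Cremophor at 150, 100 or 50 mg/kg bid on days 11–13 and once on day 14. On day 14 lungs were lavaged (DMEM/F-12 + 5% FBS). Eosinophils were expressed as % of ≥300 Diff Quik-stained cytospin cells. Dexamethasone 3 mg/kg i.p. served as positive control.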

[9] = Inhibition of TNF-alpha-induced VCAM1 expression in HPAECs; assay type: functional, Homo sapiens
Summary of the method: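 Cells were seeded to reach 90–95% confluency the next day. They were stimulated with TNF-α (1 ng/mL) ± compound (final DMSO 0.25%) for about 16 h and scored visually for toxicity. Cell-surface VCAM-1 was measured by anti-VCAM-1 (0.25 µg/mL, 30 min, 37 °C), then HRP anti-mouse IgG and TMB, read at OD 450 nm. IC50 is relative to the TNF-only response; mean of ≥3 determinations.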

Homo sapiens [10] = species: Homo sapiens; experiment: Inhibition of TNF-alpha-induced MCP1 expression in HPAECs; assay type: functional
[11] = Plasma concentration in ovalbumin-sensitized/challenged Balb/C mouse model of allergic airway inflammation at 50 mg/kg, sc after 14 days; assay type: ADME, organism-based; design: dose 50 mg/kg, route subcutaneous
Summary of the method: (§2)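 Ovalbumin/alum-sensitized male Balb/C mice received s.c. doses in 2% Cremophor, bid on days 11–13 and once on day 14. Blood for plasma drug level was collected at euthanasia on day 14, 2–3 h after the final dose.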

Mus musculus [12] = experiment: Reduction of eosinophil level in BALF in ovalbumin-sensitized/challenged Balb/C mouse model of allergic airway inflammation at 50 mg/kg, sc after 14 days; assay type: functional; design: scale not given: the % may be the effect or the level left; conditions: route subcutaneous; summary of the method: as §1
Mus musculus [13] = experiment: Reduction of eosinophil level in BALF in ovalbumin-sensitized/challenged Balb/C mouse model of allergic airway inflammation at 150 mg/kg, sc after 14 days; assay type: functional; design: scale not given: the % may be the effect or the level left; conditions: route subcutaneous; summary of the method: as §1
[14] = Plasma concentration in ovalbumin-sensitized/challenged Balb/C mouse model of allergic airway inflammation at 100 mg/kg, sc after 14 days; assay type: ADME, organism-based; design: dose 100 mg/kg, route subcutaneous; summary of the method: as §2
[15] = Plasma concentration in ovalbumin-sensitized/challenged Balb/C mouse model of allergic airway inflammation at 150 mg/kg, sc after 14 days; assay type: ADME, organism-based; design: dose 150 mg/kg, route subcutaneous; summary of the method: as §2
Mus musculus [16] = experiment: Reduction of eosinophil level in BALF in ovalbumin-sensitized/challenged Balb/C mouse model of allergic airway inflammation at 100 mg/kg, po after 14 days; assay type: functional; design: scale not given: the % may be the effect or the level left

SMILES	IC50 [9]	other results
COc1cc(OC)c(-c2cc3ccccc3s2)cc1/C=C/C(=O)c1ccc(C(=O)O)cc1	0.6 µM	Activity (Mus musculus [1]): Active; Activity (Rattus norvegicus [2]): Dose-dependent effect; Activity (Mus musculus [3]): Active; Activity (Mus musculus [4]): Active; Activity (PBMC): Active; Activity (Rattus norvegicus [5]): Dose-dependent effect; Activity (Homo sapiens [6]): Active; Activity (Mus musculus [7]): Dose-dependent effect; Activity (Mus musculus [8]): Dose-dependent effect; Activity (Homo sapiens [10]): Active
COc1cc(OC)c(-c2cccs2)cc1/C=C/C(=O)c1ccccc1C(=O)O	8.6 µM	–
COc1cc(OC)c(-c2csc(C)n2)cc1/C=C/C(=O)c1ccc(C(=O)O)cc1	2.5 µM	–
COCCOCCOCCOc1cc(OC)c(-c2cccs2)cc1/C=C/C(=O)c1ccc(C(=O)O)cc1	4 µM	–
COc1cc(OCCCN2CCOCC2)c(/C=C/C(=O)c2ccc(C(=O)O)cc2)cc1-c1cccs1	0.9 µM	–
CCOC(=O)c1ccc(C(=O)/C=C/c2cc(-c3cc4ccccc4s3)c(OC)cc2OC)cc1	3.1 µM	–
COc1cc(OCC(=O)N2CCOCC2)c(/C=C/C(=O)c2ccc(C(=O)O)cc2)cc1-c1cccs1	6 µM	–
COc1cc(OC)c(-c2ccc(C)s2)cc1/C=C/C(=O)c1ccc(C(=O)O)cc1	1 µM	–
COc1ccc(-c2cccs2)cc1/C=C/C(=O)c1ccc(C(=O)O)cc1	3.1 µM	–
COc1cc(OC)c(-c2cccs2)cc1/C=C/C(=O)c1ccc(C(=O)O)cc1	3.8 µM	–
COc1cc(OC)c(-c2cc3ccccc3o2)cc1/C=C/C(=O)c1ccc(C(=O)O)cc1	0.3 µM	–
COc1cc(OC)c(-c2cc3ccccc3s2)cc1/C=C/C(=O)c1ccc(C(N)=O)cc1	0.2 µM	–
COc1cc(OC)c(-c2nc3ccccc3[nH]2)cc1/C=C/C(=O)c1ccc(C(=O)O)cc1	4.4 µM	–
CCc1cc(/C=C/C(=O)c2ccc(C(=O)O)cc2)c(OC)cc1OC	22 µM	–
COc1cc(OC)c(-c2cc3ccccc3s2)cc1/C=C/C(=O)c1ccc(C(=O)NC(=O)C(C)C)cc1	1.7 µM	–
COc1cc(OCC(CO)CO)c(-c2cccs2)cc1/C=C/C(=O)c1ccc(C(=O)O)cc1	41 µM	–
CONC(=O)c1ccc(C(=O)/C=C/c2cc(-c3cc4ccccc4s3)c(OC)cc2OC)cc1	0.5 µM	–
COc1cc(OCCN2CCOCC2)c(/C=C/C(=O)c2ccc(C(=O)O)cc2)cc1-c1cccs1	0.8 µM	–
COc1cc(OCC(CO)CO)c(/C=C/C(=O)c2ccc(C(=O)O)cc2)cc1-c1cccs1	21 µM	–
COc1cc(OC)c(-c2ccsc2)cc1/C=C/C(=O)c1ccc(C(=O)O)cc1	2.1 µM	–
COCCOCCOc1cc(OC)c(-c2cccs2)cc1/C=C/C(=O)c1ccc(C(=O)O)cc1	1.3 µM	–
COc1cc(OC)c(-c2cc3ccccc3s2)cc1/C=C/C(=O)c1ccc(C(=O)NCCN2CCOCC2)cc1	0.8 µM	–
COCCOCCOc1cc(OC)c(/C=C/C(=O)c2ccc(C(=O)O)cc2)cc1-c1cccs1	6.5 µM	–
COc1cc(OC)c(-c2cc3ccccc3s2)cc1/C=C/C(=O)c1ccc(C(=O)NC(C)=O)cc1	0.8 µM	–
COc1cc(OC)c(-c2cc3ccccc3n2C(=O)OC(C)(C)C)cc1/C=C/C(=O)c1ccc(C(=O)O)cc1	1.2 µM	–
COc1cc(OC)c(-c2cccs2)cc1/C=C/C(=O)c1cccc(C(=O)O)c1	4.2 µM	–
COc1cc(OC)c(-c2cc3ccccc3[nH]2)cc1/C=C/C(=O)c1ccc(C(=O)O)cc1	0.9 µM	concentration at 336 h [11]: 10 µM; Activity (Mus musculus [12]): 55%; Activity (Mus musculus [13]): 81%; concentration at 336 h [14]: 14 µM; concentration at 336 h [15]: 19 µM; Activity (Mus musculus [8]): Dose-dependent effect; Activity (Mus musculus [16]): 43%
CCOc1cc(OC)c(/C=C/C(=O)c2ccc(C(=O)O)cc2)cc1-c1cccs1	4.9 µM	–
